Most compounds without a hit are left out; they make up all but 9.2% or so of the library.
ERa coact pot – enhances coactivator binding to human estrogen receptor alpha; 86,000 compounds, 1.3% hits; coactivator binding (% of control), % at 25.6 µM; AID 639; TR-FRET ERalpha-LBD/SRC-Cy5 coactivator binding, 2 h; 100 = basal binding, no effect; P03372; in the data active means activity above about 200%;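 further: binding measured in presence of low estradiol as agonist stimulus; 0% = peptide alone without receptor and 100% = receptor with peptide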
H69AR growth 86K – growth inhibitors of human H69AR lung tumor cells; H69AR lung tumor viability, ATP luminescence, 72 h; active compounds read low; viability, % at 10 µM; 85,000 compounds, 6% hits; AID 598;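 active means viability at or below 40%; inactive means viability above 40%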;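 further: multidrug resistant small cell line overexpressing MRP-1 efflux transporter; 100% = mean luminescence of untreated control wells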
Fibroblast inh – blocks proliferation of human lung fibroblasts; LL 47 human lung fibroblast viability, ATP luminescence; active compounds read low; viability, % at 10 µM; 85,000 compounds, 1.1% hits; AID 719;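 active means viability at or below 50% in the single dose screen; inactive means viability above 50%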;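 further: compound exposure lasted 72 h before the ATP readout; 100% = median luminescence of untreated cell-only wells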
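Material: human LL 47 lung fibroblast cells; quantity: 1,150 cells/well; medium: IMEM plus 15% FBS; doses: 0.1% DMSO in all compound wells; timing: overnight attachment after seeding, then 72 h compound exposure at 37 °C; detection: CellTiter-Glo luminescence; measure: % viability of median cell-only signal; controls: cell-only wells, no compound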
ERa coact inh – ER-alpha (human) coactivator binding inhibition | TR-FRET ER-alpha LBD / SRC-1 peptide, estradiol-bound | inhibition, % at 25.6 µM | 86,000 compounds, 1.7% hits | P03372; in the data active means inhibition above about 50%;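 further: 0% = receptor plus peptide control and 100% = peptide only without receptor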
ERb SRC1 inh – blocks coactivator binding to human estrogen receptor beta; 86,000 compounds, 1.3% hits; Q92731; TR-FRET ER-beta LBD / SRC1-Cy5 peptide binding; receptor agonist-loaded with 1 µM estradiol; inhibition, % at 25.6 µM;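 active means compounds whose percent inhibition of the receptor-coactivator binding signal exceeds about 50% in the single-dose screen, limit read from the data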;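 further: 0% = receptor plus peptide wells without compound and 100% = peptide-only wells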
Target sequence (Q92731 whole entry, looked up, the tested form may be a part): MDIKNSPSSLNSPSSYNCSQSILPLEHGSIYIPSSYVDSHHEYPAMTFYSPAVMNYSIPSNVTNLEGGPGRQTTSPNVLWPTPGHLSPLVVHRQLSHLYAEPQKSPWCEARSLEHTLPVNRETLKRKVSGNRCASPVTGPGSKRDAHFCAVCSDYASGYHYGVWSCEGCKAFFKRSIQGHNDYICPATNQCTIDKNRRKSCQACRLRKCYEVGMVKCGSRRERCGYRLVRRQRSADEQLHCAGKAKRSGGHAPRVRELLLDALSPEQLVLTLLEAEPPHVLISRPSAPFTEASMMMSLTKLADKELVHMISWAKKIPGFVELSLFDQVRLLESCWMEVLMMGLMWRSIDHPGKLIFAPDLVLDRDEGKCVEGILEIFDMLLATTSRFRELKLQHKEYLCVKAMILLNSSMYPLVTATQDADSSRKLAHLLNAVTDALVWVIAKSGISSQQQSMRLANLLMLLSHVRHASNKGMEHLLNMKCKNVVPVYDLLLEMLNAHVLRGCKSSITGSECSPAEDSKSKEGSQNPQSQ
HUVEC prolif 384 – blocks proliferation of human endothelial cells; HUVEC proliferation, CellTiter-Glo luminescence, 72 h; active compounds read low; viability, % at 10 µM (by protocol); 86,000 compounds, 1.1% hits;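 active means viability at or below 30%; inactive means viability above 30%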;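 further: 100% = median luminescence of DMSO-only cell control wells on each plate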
* = called active by the depositor; x = not tested or not shown; [ ] = dose if it differs, or a comment.

SMILES | ERa coact pot | H69AR growth 86K | Fibroblast inh | ERa coact inh | ERb SRC1 inh | HUVEC prolif 384
Oc1ccc(N2CCN(C(c3ccccn3)c3nnnn3C3CCCC3)CC2)cc1 (configuration not stated) | 83.3 | 95.1 | 89.5 | -0.4 | 16.4 | 91.8
COc1ccc(-c2cn3ccccc3n2)cc1OC | 118.5 | 50.8 | 78.2 | -4.1 | 8.5 | 77.8
CCC(=O)c1coc2ccc(O)cc12 | 45.0 | 97.4 | 105.8 | 67.1*[fluorescence artefact?] | 78.1*[fluorescence artefact?] | 101.9
COc1cccc(C(=O)CSc2nc3ccccc3n2CC(=O)N(C(C)C)C(C)C)c1 | 120.1 | 88.2 | 87.8 | 1.5 | -4.2 | 96.2
O=c1c2c([nH]c3ccccc13)C(=C1CCCC1)CC2 | 21.7 | 98.1 | 108.4 | 76.7*[fluorescence artefact?] | 84.1* | 104.9
O=C(N/N=C/C(Br)=C/c1ccccc1)c1n[nH]c2c1CCC2 | 110.1 | 1.8* | 59.3 | -27.1 | -15.4 | 30.3
Cc1nnc(Sc2nc(Sc3nnc(C)s3)nc(N3CCN(C)CC3)n2)s1 | 110.6 | 0.6* | 6.1* | -13.7 | 60.5*[fluorescence artefact?] | 69.3
COC(=O)c1ccc(Oc2nc3ccccc3n3c(C)nnc23)cc1 | 127.2 | 100.6 | 92.2 | -21.1 | -5.1 | 98.8
Cc1cc(NC(=O)COC(=O)c2ccc(NS(=O)(=O)c3ccc(C)c(C)c3)cc2)no1 | 91.6 | 105.6 | 99.8 | 7.5 | 10.8 | 89.9
CCCn1c(C)nc2c(c1=O)c1nc3ccccc3nc1n2CCc1ccccc1 | 140.7 | 80.4 | 103.2 | 52.9* | 32.8 | 109.3
CCOCCCNC(=O)c1cc2sc(Cl)cc2n1CC | 98.2 | 35.8* | 100.3 | -43.2 | -22.3 | 62.7
COc1ccc(CCn2c(C)cc3c(c2=O)C(c2ccc4c(c2)OCO4)C(C#N)=C(N)O3)cc1OC (configuration not stated) | 107.6 | 56.7 | 100.0 | 17.1 | 10.9 | 104.2
O=C1CC(c2ccc(F)cc2)Cc2nc(N3CCc4ccccc43)ncc21 (configuration not stated) | 203.5*[fluorescence artefact?] | 59.8 | 99.6 | 22.5 | 24.5 | 82.4
Cc1ccc(C)c(OCC(=O)Nc2nonc2NC(=O)COc2cc(C)ccc2C)c1 | 64.5 | 19.2* | 95.9 | 63.0*[fluorescence artefact?] | 22.2 | 55.6
CCC(CCC(=O)Nc1ccn(-c2ccccc2)n1)C(=O)O (configuration not stated) | 94.6 | 89.9 | 108.6 | 0.6 | 4.6 | 108.1
COc1ccc(/C=C/C(O)=C2/C(=O)N(C)C3(C)CC2c2ccccc2O3)cc1 (configuration not stated) | 94.7 | 3.0* | 76.3 | 62.9* | 26.7 | 81.8
CCOC(=O)c1oc2ccc(CNC3CCCCC3)c(Cl)c2c1C | 93.4 | 18.3* | 94.7 | -1.9 | -3.4 | 29.3*
Cc1ccc2cc(C#N)c(N3CCN(C)CC3)nc2c1 | 97.8 | 89.2 | 97.4 | -3.0 | 0.6 | 74.1
CN1/C(=C\C(=O)c2ccco2)C(C)(C)c2ccccc21 | 134.3 | 68.2 | 99.4 | -6.7 | -6.4 | 96.3
Clc1ccc(C2CC(c3ccccc3)Nc3ncnn32)cc1 (configuration not stated) | 108.8 | 28.3* | 82.8 | -1.9 | -7.2 | 86.1
CCOC(=O)c1cc(-c2ccccc2)n(CC(=O)O)c1C | 121.7 | 107.5 | 95.5 | 3.7 | -3.7 | 104.0
CCOC(=O)C1CCN(c2nc(-c3ccccc3)nc3c2oc2ccccc23)CC1 | 121.0 | 62.6 | 96.9 | -0.4 | 1.3 | 84.7
Fc1ccc(CNc2nc3ccccc3n3cnnc23)cc1 | 305.8*[fluorescence artefact?] | 75.2 | 102.0 | 83.8* | 1.4 | 96.3
Cc1ccc(C(=O)n2c3ccccc3c3ccccc32)cc1 | 92.5 | 17.6* | 46.2* | -2.1 | -4.5 | 53.1
Cc1cc(C)n(C(=O)CNC(=O)COc2ccccc2)n1 | 142.3 | 85.5 | 102.4 | -3.8 | 4.4 | 97.9
SMILES | ERa coact pot | H69AR growth 86K | Fibroblast inh | ERa coact inh | ERb SRC1 inh | HUVEC prolif 384
CCOC(=O)c1c(NC(=O)CSc2nnc(Cc3ccccc3)o2)sc(C(C)=O)c1C | 93.2 | 94.0 | 98.2 | 6.8 | 1.1 | 103.8
COC(=O)C1=C(Nc2ccc(C)cc2)C=C(C)C(C(=O)OC)C1c1ccc(OC)cc1 (configuration not stated) | 118.4 | 23.9* | 62.2 | -7.1 | -4.5 | 66.8
COc1ccc(CC(=O)OCC(=O)Nc2c(C)n(C)n(-c3ccccc3)c2=O)cc1 | 109.5 | 101.0 | 97.9 | -8.0 | -0.8 | 97.0
COc1ccc(-n2c(COc3cccc4ccccc34)nnc2SCC(=O)NCc2ccco2)cc1 | 91.4 | 81.1 | 95.7 | 3.3 | 1.6 | 67.0
CCN1CCN(c2ncc(C(=O)Nc3cc(Cl)ccc3OC)c3ccccc23)CC1 | 95.3 | 12.3* | 68.5 | -41.2 | -20.4 | 19.4*
COc1ccc(-c2nc3oc4cc(OC)ccc4c(=O)c3c(=O)n2Cc2ccco2)cc1 | 86.3 | 3.8* | 100.2 | 42.3 | 23.1 | 102.2
CC1=CC(=C2C(=O)c3ccccc3C2=O)C=C(C)O1 | 884.1*[fluorescence artefact?] | 49.0 | 86.1 | 8.4 | 2.8 | 100.3
N#CC1=C(N)NC(SCc2ccc(Br)cc2)=C(C#N)C12CCCCC2 | 117.1 | 59.1 | 87.3 | -2.5 | 7.1 | 56.9
Cc1cc(N2CCC3(CC2)OCCO3)n2nc(C)c(-c3ccc(Cl)cc3)c2n1 | 122.7 | 37.3* | 83.7 | -4.2 | -3.3 | 91.2
COc1ccc(Br)cc1C(=O)Nc1cccc(-c2nnc(-c3ccco3)o2)c1 | 115.1 | 8.6* | 113.9 | 69.0*[fluorescence artefact?] | 52.8*[fluorescence artefact?] | 47.4
Cc1cc(-c2nnc3n2CCCCC3)c(C)n1-c1ccccc1 | 130.0 | 83.7 | 104.9 | -6.8 | -3.0 | 103.5
COc1ccc(S(=O)(=O)N2CCN(CC(=O)Nc3cc(OC)cc(OC)c3)CC2)cc1 | 117.7 | 4.9* | 103.3 | 3.4 | -0.5 | 85.8
COCC(=O)N(C)C1(c2nnnn2CCOC(=O)Nc2cccc3ccccc23)CCCC1 | 76.6 | 98.2 | 98.3 | 19.2 | 61.4*[fluorescence artefact?] | 88.3
O=[N+]([O-])c1ccc(NNC(=S)Nc2ccc(F)cc2)cc1 | 88.6 | 13.6* | 87.4 | -4.5 | -3.8 | 59.0
CC(C)OP(=O)(OC(C)C)C(NC(=O)c1cccc([N+](=O)[O-])c1)C(N)=O (configuration not stated) | 99.7 | 93.7 | 104.8 | -1.3 | -12.3 | 101.5
COc1ccc(OC)c(C(c2nnnn2CCc2ccccc2)N2CCC(C(N)=O)CC2)c1 (configuration not stated) | 134.7 | 76.9 | 94.5 | -5.0 | -6.4 | 102.5
CCOC(=O)CSC1=C(C#N)C(C)C2=C(CCCC2=O)N1 (configuration not stated) | 114.2 | 84.7 | 104.8 | 0.3 | -6.2 | 94.7
O=C(CN1CCN(S(=O)(=O)c2ccc(Br)cc2)CC1)Nc1ccc(F)cc1 | 119.3 | 1.6* | 99.0 | 10.8 | 1.2 | 92.5
Cc1ccc2nc(/C(C#N)=N/O)[nH]c2c1 | 102.5 | 80.0 | 96.3 | 1.6 | -1.4 | 93.9
CCc1nnc(NC(=O)CSc2nnc(-c3ccc(S(=O)(=O)N4CCCC4)cc3)n2CC)s1 | 86.9 | 101.4 | 99.8 | 16.1 | 53.6*[fluorescence artefact?] | 99.8
O=C1C(=O)N(CCCn2ccnc2)C(c2cccnc2)/C1=C(/O)c1ccc(Br)cc1 (configuration not stated) | 140.7 | 99.1 | 94.1 | -8.4 | -7.0 | 100.1
O=C(CN1C(=O)NC2(CCCC2)C1=O)Nc1cccc(-c2nnc3n2CCCCC3)c1 | 106.1 | 102.0 | 99.5 | -6.5 | 4.8 | 95.6

Screening data (PubChem BioAssay)
